The target of assay [1] is Kappa-type opioid receptor (Mus musculus, UniProt P33534). Briefly: Binding affinity to mouse kappa opioid receptor expressed in CHO cell membrane assessed as inhibition constant incubated for 1.5 hrs by competitive radioligand binding assay. The class given is cell membranes.
Assay [2] concerns the target T1, Mu-type opioid receptor (Mus musculus, UniProt P42866). In words: Binding affinity to mouse mu opioid receptor expressed in CHO cell membrane assessed as inhibition constant incubated for 1.5 hrs by competitive radioligand binding assay. The format is cell membranes.
The test system of assay [3] is Mus musculus. In words: Antinociceptive activity in Swiss Webster mouse assessed as increase in latency to tail withdrawal at 10 mg/kg, sc observed for 20 mins by warm water tail immersion assay. The format is functional, organism-based. Summed up:
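Male Swiss-Webster mice (23–35 g, 7–8 weeks), n = 5. Compound given 10 mg/kg s.c. at time 0. Tail-flick latency is measured in 56 ± 0.1 °C water and expressed as % maximum possible effect against saline vehicle.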

Assay [4] addresses Mu-type opioid receptor (Mus musculus) (UniProt P42866). In words: Binding affinity to mouse mu opioid receptor expressed in CHO cell membrane assessed as stimulation of [35S]-GTPgammaS binding by measuring maximal efficacy incubated for 1.5 hrs by scintillation spectroscopy analysis relative DAMGO. The class given is cell membranes. The procedure, abridged: (§1)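 MOR [35S]GTPγS functional assay in MOR-CHO membranes (Bmax about 2.5–4 pmol/mg). Efficacy is expressed as % of the maximal stimulation by full agonist DAMGO.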
For orientation: GTPγS resists hydrolysis and so accumulates on activated G proteins.

Assay [5] deals with T1, Mu-type opioid receptor. In words: Binding affinity to mouse mu opioid receptor expressed in CHO cell membrane assessed as [35S]GTPgammaS binding incubated for 1.5 hrs by liquid scintillation counter analysis. The class given is cell membranes. The procedure, abridged:
as §1

Assay [6] deals with Kappa-type opioid receptor (Mus musculus) (UniProt P33534). In words: Binding affinity to mouse kappa opioid receptor expressed in CHO cell membrane assessed as stimulation of [35S]-GTPgammaS binding by measuring maximal efficacy incubated for 1.5 hrs by scintillation spectroscopy analysis relative SNC80. The class given is cell membranes. The note with it: filed as modulator.

Assay [7] concerns Mus musculus. In words: Effect of compound on chronic morphine pelleted Swiss Webster mouse model assessed as decrease in wet-dog shake symptom at 50 mg/kg, sc and measured for 20 mins by withdrawal assay. The format is functional, organism-based.
The target of assay [8] is Kappa-type opioid receptor (Mus musculus) (UniProt P33534). In words: Binding affinity to mouse kappa opioid receptor expressed in CHO cell membrane assessed as stimulation of [35S]-GTPgammaS binding by measuring maximal efficacy incubated for 1.5 hrs by scintillation spectroscopy analysis relative U50488H. The class given is cell membranes. The note with it: filed as modulator. The procedure, abridged: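 KOR [35S]GTPγS functional assay in KOR-expressing CHO membranes. Efficacy is expressed as % of the maximal stimulation by full agonist U50,488H, with EC50 also determined. Mean of at least three independent experiments.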

Assay [9] concerns Mus musculus. Briefly: Antinociceptive activity in sc dosed Swiss Webster mouse assessed as inhibition of morphine induced latency to tail withdrawal preincubated for 5 mins followed by morphine addition and measured after 20 mins by warm water tail immersion assay. The format is functional. To be noted: 25 min. The procedure, abridged:
(§2)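 Male Swiss-Webster mice (n = 5). Compound is given s.c. at time 0 (10 mg/kg in the single-dose screen, a dose range for AD50), and morphine 10 mg/kg follows 5 min later. Tail flick is tested in 56 ± 0.1 °C water 20 min after morphine and scored as % MPE. Saline and morphine alone are the controls.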

Assay [10] concerns Mus musculus. In words: Effect of compound on chronic morphine pelleted Swiss Webster mouse model assessed as decrease in paw tremors symptom at 50 mg/kg, sc and measured for 20 mins by withdrawal assay. The format is functional, organism-based.
Assay [11] deals with Mus musculus. Briefly: Effect of compound on chronic morphine pelleted Swiss Webster mouse model assessed as decrease in jump symptom at 50 mg/kg, sc and measured for 20 mins by withdrawal assay. The format is functional, organism-based.
Assay [12] deals with Mus musculus. Briefly: Effect of compound on chronic morphine pelleted Swiss Webster mouse model assessed as decrease in wet-dog shake symptom at 1 mg/kg, sc and measured for 20 mins by withdrawal assay. The format is functional, organism-based. The procedure, abridged: (§3)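 Male Swiss-Webster mice made dependent with chronic morphine pellets. Compound is injected and wet-dog shakes, paw tremors and jumps are counted over 20 min after each injection.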

The subject of assay [13] is Mus musculus. Briefly: Effect of compound on chronic morphine pelleted Swiss Webster mouse model assessed as decrease in jump symptom at 1 mg/kg, sc and measured for 20 mins by withdrawal assay. The class given is functional, organism-based. The procedure, abridged:
as §3

Assay [14] deals with Mus musculus. In words: Effect of compound on chronic morphine pelleted Swiss Webster mouse model assessed as decrease in paw tremors symptom at 1 mg/kg, sc and measured for 20 mins by withdrawal assay. The class given is functional, organism-based. The procedure, abridged:
as §3

Assay [15] has as its system Mus musculus. Briefly: Antinociceptive activity in Swiss Webster mouse assessed as inhibition of morphine induced latency to tail withdrawal at 10 mg/kg, sc preincubated for 5 mins followed by morphine addition and measured after 20 mins by warm water tail immersion assay. The format is functional, organism-based. The note with it: time 25.0 min. Summed up:
as §2

Assay [16] is filed under the species Mus musculus. In words: Selectivity ratio, ratio of Ki for binding affinity to mouse kappa opioid receptor expressed in CHO cell membrane to Ki for binding affinity to mouse mu opioid receptor expressed in CHO cell membrane.
Assay [17] in a line: Selectivity ratio, ratio of Ki for binding affinity to human delta opioid receptor expressed in CHO cell membrane to Ki for binding affinity to mouse mu opioid receptor expressed in CHO cell membrane.

The text below walks through data of ChEMBL document CHEMBL5316274 (J Med Chem, 2023).

pEC50, pKi: −log10 of the molar value. Active and inactive are the calls of the source. No cut-off for these calls is given here.

For `Cc1c[nH]c2c(C(=O)N[C@@H]3CC[C@@]4(O)[C@H]5Cc6ccc(O)c7c6[C@@]4(CCN5CC4CC4)[C@H]3O7)cccc12`, the pKi in assay [1] was 9.00; at Mu-type opioid receptor [2], 9.34. Also, in the assay on Mus musculus [3], the outcome was Active. For the same molecule, the Emax in assay [4] (filed as modulator) amounted to 44%. Besides, the pEC50 at Mu-type opioid receptor [5] is 8.91.

Take `O=C(N[C@H]1CC[C@@]2(O)[C@H]3Cc4ccc(O)c5c4[C@@]2(CCN3CC2CC2)[C@H]1O5)c1cccc2cc[nH]c12`: the Emax in assay [6] was 76.8%; in [8], 48.3%; in assay [4], 19.1%. In addition, the result with Mus musculus [7] and in the assay with Mus musculus [11] was inactive. For the same molecule, the ED50 in the assay on Mus musculus [9] is 2.07 mg/kg. In addition, in the assay with Mus musculus [10], the outcome was Active.

Turning to `C=CCN1CC[C@]23c4c5ccc(O)c4O[C@H]2C(=O)CC[C@@]3(O)[C@H]1C5`, the outcome with Mus musculus [12], with Mus musculus [13] and in the assay with Mus musculus [14] was Active.

In the case of `O=C(N[C@H]1CC[C@@]2(O)[C@H]3Cc4ccc(O)c5c4[C@@]2(CCN3CC2CC2)[C@H]1O5)c1cccc2c(Cl)c[nH]c12`, the pKi in assay [1] is 8.22; at Mu-type opioid receptor [2] it was 9.01. Moreover, the result in the assay on Mus musculus [15] was inactive. Moreover, the results for the Ratio Ki (in the assay filed under Mus musculus [16]; in assay [17]) were 6.1 and 37.9, respectively. The Emax in assay [4] came out at 13.2%. Also, the negative logarithm of the EC50 (pEC50) on Mu-type opioid receptor [5] was 8.44.

For the molecule `N#Cc1c[nH]c2c(C(=O)N[C@@H]3CC[C@@]4(O)[C@H]5Cc6ccc(O)c7c6[C@@]4(CCN5CC4CC4)[C@H]3O7)cccc12`, the pKi in [1] is 9.00; at Mu-type opioid receptor [2], 9.42. In addition, the outcome with Mus musculus [15] was inactive. Also, the Ratio Ki was 2.7 in the assay filed under Mus musculus [16] and 67.4 in [17]. Moreover, in [4], the Emax came to 38.8%. Also, at Mu-type opioid receptor [5], the pEC50 was 8.51.

Turning to `CC(C)c1c[nH]c2c(C(=O)N[C@H]3CC[C@@]4(O)[C@H]5Cc6ccc(O)c7c6[C@@]4(CCN5CC4CC4)[C@H]3O7)cccc12`, the results for the pKi (in assay [1]; at Mu-type opioid receptor [2]) were 7.96 and 8.56, respectively. For the same molecule, the result in the assay on Mus musculus [15] was inactive. The values for the Ratio Ki (in the assay listed under Mus musculus [16]; in assay [17]) were 4 and 9.3, respectively. Besides, the Emax in assay [4] was 8.37%. Further, the pEC50 on Mu-type opioid receptor [5] was 8.61.

`O=C(N[C@H]1CC[C@@]2(O)[C@H]3Cc4ccc(O)c5c4[C@@]2(CCN3CC2CC2)[C@H]1O5)c1cccc2c(Br)c[nH]c12`: the pKi in assay [1] was 8.28; at Mu-type opioid receptor [2], 9.03. Moreover, in the assay on Mus musculus [15], the outcome was inactive. Besides, the results for the Ratio Ki (in the assay listed under Mus musculus [16]; in assay [17]) were 5.7 and 20.6, respectively. The Emax in assay [4] stood at 14.9%. Also, the pEC50 on Mu-type opioid receptor [5] is 8.61.

In the case of `CC(C)c1c[nH]c2c(C(=O)N[C@@H]3CC[C@@]4(O)[C@H]5Cc6ccc(O)c7c6[C@@]4(CCN5CC4CC4)[C@H]3O7)cccc12`, the pKi is 9.01 in assay [1] and 9.05 at Mu-type opioid receptor [2]. Further, the result with Mus musculus [15] was inactive. Besides, the Ratio Ki in the assay filed under Mus musculus [16] was 1.1; in [17], 22.2. The maximum response (Emax) in assay [4] stood at 36.2%. Moreover, on Mu-type opioid receptor [5], the pEC50 is 8.76.

Turning to `Cc1cc2cccc(C(=O)N[C@@H]3CC[C@@]4(O)[C@H]5Cc6ccc(O)c7c6[C@@]4(CCN5CC4CC4)[C@H]3O7)c2[nH]1`, the negative logarithm of the Ki (pKi) in assay [1] was 9.10; on Mu-type opioid receptor [2] it was 9.51. For the same molecule, the result in the assay with Mus musculus [15] was inactive. Further, the Ratio Ki in the assay filed under Mus musculus [16] came to 2.6; in assay [17], 51.1. Moreover, the Emax in [4] was determined as 21.8%. Further, the pEC50 at Mu-type opioid receptor [5] is 8.82.

In the case of `O=C(N[C@@H]1CC[C@@]2(O)[C@H]3Cc4ccc(O)c5c4[C@@]2(CCN3CC2CC2)[C@H]1O5)c1cccc2cc(Br)[nH]c12`, the pKi was 9.34 in assay [1] and 9.46 on Mu-type opioid receptor [2]. Besides, the outcome with Mus musculus [15] was inactive. The Ratio Ki in the assay filed under Mus musculus [16] came out at 1.3; in assay [17] it was 8.8. Besides, the maximum response (Emax) in assay [4] was found to be 36.2%. The pEC50 on Mu-type opioid receptor [5] was 9.06.

As for `O=C(N[C@@H]1CC[C@@]2(O)[C@H]3Cc4ccc(O)c5c4[C@@]2(CCN3CC2CC2)[C@H]1O5)c1cccc2c(Cl)c[nH]c12`, the negative logarithm of the Ki (pKi) on Mu-type opioid receptor [2] is 9.21. The Ratio Ki was 0.5 in the assay filed under Mus musculus [16] and 7.2 in assay [17]. Also, the outcome in the assay on Mus musculus [3] was Active. Besides, the Emax in assay [4] (filed as modulator) stood at 59.5%. Moreover, the pEC50 on Mu-type opioid receptor [5] was 8.98.

Regarding `O=C(N[C@@H]1CC[C@@]2(O)[C@H]3Cc4ccc(O)c5c4[C@@]2(CCN3CC2CC2)[C@H]1O5)c1cccc2c([N+](=O)[O-])c[nH]c12`, the pKi in assay [1] was 9.10; at Mu-type opioid receptor [2], 9.27. The results for the Ratio Ki (in the assay listed under Mus musculus [16]; in assay [17]) were 1.5 and 47.5, respectively. Also, in the assay on Mus musculus [3], the outcome was Active. Moreover, the Emax in [4] (filed as modulator) worked out at 60.9%. Moreover, the pEC50 at Mu-type opioid receptor [5] was 8.95.

Take `O=Cc1c[nH]c2c(C(=O)N[C@@H]3CC[C@@]4(O)[C@H]5Cc6ccc(O)c7c6[C@@]4(CCN5CC4CC4)[C@H]3O7)cccc12`: the negative-log Ki (pKi) in [1] is 8.39; at Mu-type opioid receptor [2], 9.16. For the same molecule, the outcome in the assay with Mus musculus [15] was inactive. For the same molecule, the Ratio Ki was 5.8 in the assay filed under Mus musculus [16] and < 35.1 in assay [17]. Besides, the Emax in assay [4] turned out to be 21.3%. At Mu-type opioid receptor [5], the pEC50 was 8.92.

The term pKi denotes the negative decadic logarithm of the Ki, by convention in mol/L. As a reminder, the Emax is the maximal effect, on the per cent scale that the assay sets. A word on the pEC50: it is the EC50 on a negative log10 scale, so that one unit is a factor of ten. Broadly, the ED50 is the midpoint of the dose-response relation.
